Converted amounts (≈) assume the structure as drawn. The source made the active and inactive calls. No cut-off for these calls is given here.
Experiments:
Staphylococcus aureus [1] = assay: Antibacterial activity against Staphylococcus aureus ATCC 29213 after 16 to 18 hrs by CLSI M07-A10 protocol based dilution method; format: functional
Method in brief: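 MIC against ATCC 29213 determined by a previously described protocol; values in μg/mL.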

[2] = L-cysteine reactivity in pH 7.4 phosphate buffer assessed as compound remaining at 100 uM incubated for 1 hr by HPLC analysis
Staphylococcus aureus [3] = assay: Bactericidal activity against Staphylococcus aureus ATCC 29213 at 1 to 10 times MIC preincubated up to 24 hrs under shaking condition followed by bacterial plating on Tryptic Soy agar and measured after 18 to 20 hrs by time kill assay; format: functional, organism-based
Staphylococcus aureus [4] = assay: Antibacterial activity against vancomycin-resistant Staphylococcus aureus SA-HIP-14300 after 16 to 18 hrs by CLSI M07-A10 protocol based dilution method; format: functional
Staphylococcus aureus [5] = assay: Antibacterial activity against vancomycin-resistant Staphylococcus aureus SA-HIP-11983 after 16 to 18 hrs by CLSI M07-A10 protocol based dilution method; format: functional
Staphylococcus aureus [6] = assay: Antibacterial activity against vancomycin-resistant Staphylococcus aureus SA-HIP-15178 after 16 to 18 hrs by CLSI M07-A10 protocol based dilution method; format: functional
Staphylococcus aureus [7] = assay: Antibacterial activity against vancomycin-resistant Staphylococcus aureus 1002434 after 16 to 18 hrs by CLSI M07-A10 protocol based dilution method; format: functional
Enterococcus faecalis = assay: Antibacterial activity against Enterococcus faecalis B3119 after 16 to 18 hrs by CLSI M07-A10 protocol based dilution method; format: functional
Pseudomonas aeruginosa = assay: Antibacterial activity against Pseudomonas aeruginosa ATCC 27853 after 16 to 18 hrs by CLSI M07-A10 protocol based dilution method; format: functional
Staphylococcus aureus [8] = assay: Bactericidal activity against vancomycin-resistant Staphylococcus aureus HIP11714 at 10 times MIC measured up to 24 hrs by time kill assay; format: functional, organism-based
[9] = L-cysteine reactivity in pH 7.4 phosphate buffer assessed as pseudo first order rate constant at 100 uM measured at 10 mins time interval up to 60 mins by HPLC analysis
[10] = Chemical reactivity assessed as thiolated-adduct formation at 25 uM using 4-nitrobenzyl thiol after 1 hr by HPLC analysis; format: physicochemical
Staphylococcus aureus [11] = assay: Binding affinity to Staphylococcus aureus ATCC 29213 DAPDC at 10 uM in presence of 9-(Pent-4-yn-1-yl)-1a,10a-dihydro-2H-oxireno[2',3':4,5]-benzo[1,2-a]carbazole-2,10(9H)-dione after 1 hr by biotin-azide fluorescence dependent LC-MS/MS-based ABPP assay
Method in brief: (§1)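 Competitive LC–MS/MS ABPP on S. aureus soluble proteome. Pretreatment 1 h with DMSO, compound (10 μM), comparator (10 μM) or iodoacetamide (10 mM). Chase with alkyne probe (10 μM, 1 h), then Cu-catalysed click with biotin-azide and LC–MS/MS. Targets were proteins at ratio ≤0.1 versus DMSO in the compound and IAM groups and ~1 in the comparator group.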

[12] = target: T1, Arsenate reductase (Staphylococcus aureus) (UniProt P0A006); assay: Binding affinity to Staphylococcus aureus ATCC 29213 Arsenate reductase at 10 uM in presence of 9-(Pent-4-yn-1-yl)-1a,10a-dihydro-2H-oxireno[2',3':4,5]-benzo[1,2-a]carbazole-2,10(9H)-dione after 1 hr by biotin-azide fluorescence dependent LC-MS/MS-based ABPP assay; method in brief: as §1
T1 sequence (whole entry): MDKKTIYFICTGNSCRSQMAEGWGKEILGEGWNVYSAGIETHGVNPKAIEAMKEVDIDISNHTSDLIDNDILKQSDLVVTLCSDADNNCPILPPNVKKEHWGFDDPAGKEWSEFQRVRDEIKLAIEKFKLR

Staphylococcus aureus [13] = assay: Binding affinity to Staphylococcus aureus ATCC 29213 HxlR family transcriptional regulator at 10 uM in presence of 9-(Pent-4-yn-1-yl)-1a,10a-dihydro-2H-oxireno[2',3':4,5]-benzo[1,2-a]carbazole-2,10(9H)-dione after 1 hr by biotin-azide fluorescence dependent LC-MS/MS-based ABPP assay; method in brief: as §1
Staphylococcus aureus [14] = assay: Binding affinity to Staphylococcus aureus ATCC 29213 Methionine aminopeptidase at 10 uM in presence of 9-(Pent-4-yn-1-yl)-1a,10a-dihydro-2H-oxireno[2',3':4,5]-benzo[1,2-a]carbazole-2,10(9H)-dione after 1 hr by biotin-azide fluorescence dependent LC-MS/MS-based ABPP assay; method in brief: as §1
Staphylococcus aureus [15] = assay: Binding affinity to Staphylococcus aureus ATCC 29213 Heme peroxidase at 10 uM in presence of 9-(Pent-4-yn-1-yl)-1a,10a-dihydro-2H-oxireno[2',3':4,5]-benzo[1,2-a]carbazole-2,10(9H)-dione after 1 hr by biotin-azide fluorescence dependent LC-MS/MS-based ABPP assay; method in brief: as §1
Staphylococcus aureus [16] = assay: Binding affinity to Staphylococcus aureus ATCC 29213 MarR family transcriptional regulator at 10 uM in presence of 9-(Pent-4-yn-1-yl)-1a,10a-dihydro-2H-oxireno[2',3':4,5]-benzo[1,2-a]carbazole-2,10(9H)-dione after 1 hr by biotin-azide fluorescence dependent LC-MS/MS-based ABPP assay; method in brief: as §1
Staphylococcus aureus [17] = assay: Binding affinity to Staphylococcus aureus ATCC 29213 Thioredoxin at 10 uM in presence of 9-(Pent-4-yn-1-yl)-1a,10a-dihydro-2H-oxireno[2',3':4,5]-benzo[1,2-a]carbazole-2,10(9H)-dione after 1 hr by biotin-azide fluorescence dependent LC-MS/MS-based ABPP assay; method in brief: as §1
Staphylococcus aureus [18] = assay: Binding affinity to Staphylococcus aureus ATCC 29213 Transcriptional regulator at 10 uM in presence of 9-(Pent-4-yn-1-yl)-1a,10a-dihydro-2H-oxireno[2',3':4,5]-benzo[1,2-a]carbazole-2,10(9H)-dione after 1 hr by biotin-azide fluorescence dependent LC-MS/MS-based ABPP assay; method in brief: as §1
Staphylococcus aureus [19] = assay: Binding affinity to Staphylococcus aureus ATCC 29213 MEP-cytidylyltransferase at 10 uM in presence of 9-(Pent-4-yn-1-yl)-1a,10a-dihydro-2H-oxireno[2',3':4,5]-benzo[1,2-a]carbazole-2,10(9H)-dione after 1 hr by biotin-azide fluorescence dependent LC-MS/MS-based ABPP assay; method in brief: as §1
Staphylococcus aureus [20] = assay: Binding affinity to Staphylococcus aureus ATCC 29213 Catabolite control protein A at 10 uM in presence of 9-(Pent-4-yn-1-yl)-1a,10a-dihydro-2H-oxireno[2',3':4,5]-benzo[1,2-a]carbazole-2,10(9H)-dione after 1 hr by biotin-azide fluorescence dependent LC-MS/MS-based ABPP assay; method in brief: as §1
Erythrocyte = assay: Toxicity in human erythrocytes assessed as induction of hemolysis at 100 ug/ml incubated under shaking condition for 1 hr by spectrophotometric method; format: cell-based

For CC(C)n1c2ccccc2c2ccc3c(c21)C(=O)C1OC1C3=O (stereo not drawn), the MIC (Staphylococcus aureus [1]) was 0.125 to 0.5 µg/mL (≈ 0.409 to 1.64 µM), the Activity [2] was 34% and the Activity (Staphylococcus aureus [3]) was “Active”. For the same compound, the MIC (Staphylococcus aureus [4]) was 0.5 µg/mL (≈ 1.64 µM), the MIC (Staphylococcus aureus [5]) was 0.5 µg/mL (≈ 1.64 µM) and the MIC (Staphylococcus aureus [6]) was 0.5 µg/mL (≈ 1.64 µM). It also gave an MIC (Staphylococcus aureus [7]) of 0.5 µg/mL (≈ 1.64 µM), an MIC (Enterococcus faecalis) of 64 µg/mL (≈ 210 µM) and an MIC (Pseudomonas aeruginosa) of 64 µg/mL (≈ 210 µM). For the same compound, the Activity (Staphylococcus aureus [8]) was “Active”, the K [9] was 7.54 ×10⁻² /min and the Activity [10] was “Active”. The Activity (Staphylococcus aureus [11]) was “Active”, the Activity [12] was “Active” and the Activity (Staphylococcus aureus [13]) was “Active”. The Activity (Staphylococcus aureus [14]) was “Active”, the Activity (Staphylococcus aureus [15]) was “Active” and the Activity (Staphylococcus aureus [16]) was “Active”. The Activity (Staphylococcus aureus [17]) was “Active”, the Activity (Staphylococcus aureus [18]) was “Active” and the Activity (Staphylococcus aureus [19]) was “Active”. For the same compound, the Activity (Staphylococcus aureus [20]) was “Active” and the Activity (Erythrocyte) was “Non-Toxic”.

— ChEMBL document CHEMBL4359831, “Chemoproteomics of an Indole-Based Quinone Epoxide Identifies Druggable Vulnerabilities in Vancomycin-Resistant Staphylococcus aureus” (J Med Chem, 2019)
